≈ marks a conversion by molar mass, not a printed value.
Assays:
Type in all cases: functional
Candida parapsilosis [1] = assay: Antimicrobial activity against Candida parapsilosis ATCC 22019 after 48 hrs by microdilution broth method; settings: Lodderomyces parapsilosis, ATCC 22019, 48 h
In short: (§1)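 Yeasts were grown overnight on Sabouraud dextrose agar at 35°C, suspended in water, and adjusted at 530 nm to McFarland 0.5 (approximately 1-5 x 10^6 CFU/ml). They were then diluted 1:100 and 1:20 in RPMI 1640 with 0.165 M MOPS and 2% glucose. Compound in DMSO was tested at ten concentrations, 0.25–256 mg/L, with incubation at 35°C. At 48 h, MIC was read spectrophotometrically as 50% turbidity reduction versus growth control.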

Candida albicans [2] = assay: Antimicrobial activity against Candida albicans isolate 31 after 48 hrs by microdilution broth method; settings: isolate 31, 48 h; in short: as §1
Candida albicans [3] = assay: Antimicrobial activity against Candida albicans isolate 41 after 48 hrs by microdilution broth method; settings: isolate 41, 48 h; in short: as §1
Candida albicans [4] = assay: Antimicrobial activity against Candida albicans isolate 47 after 48 hrs by microdilution broth method; settings: isolate 47, 48 h; in short: as §1
Candida albicans [5] = assay: Antimicrobial activity against Candida albicans isolate 48 after 48 hrs by microdilution broth method; settings: isolate 48, 48 h; in short: as §1
Pichia kudriavzevii [6] = assay: Antimicrobial activity against Candida krusei isolate 31 after 48 hrs by microdilution broth method; settings: isolate 31, 48 h; in short: as §1
Pichia kudriavzevii [7] = assay: Antimicrobial activity against Candida krusei isolate 43 after 48 hrs by microdilution broth method
Pichia kudriavzevii [8] = assay: Antimicrobial activity against Candida krusei isolate 48 after 48 hrs by microdilution broth method
Candida tropicalis [9] = assay: Antimicrobial activity against Candida tropicalis isolate 33 after 48 hrs by microdilution broth method; settings: isolate 33, 48 h; in short: as §1
Candida tropicalis [10] = assay: Antimicrobial activity against Candida tropicalis isolate 11 after 48 hrs by microdilution broth method; settings: isolate 11, 48 h; in short: as §1
Candida tropicalis [11] = assay: Antimicrobial activity against Candida tropicalis isolate 15 after 48 hrs by microdilution broth method; settings: isolate 15, 48 h; in short: as §1
Candida tropicalis [12] = assay: Antimicrobial activity against Candida tropicalis isolate 22 after 48 hrs by microdilution broth method; settings: isolate 22, 48 h; in short: as §1
Nakaseomyces glabratus [13] = assay: Antimicrobial activity against Candida glabrata isolate 30 after 48 hrs by microdilution broth method; in short: as §1
Nakaseomyces glabratus [14] = assay: Antimicrobial activity against Candida glabrata isolate 32 after 48 hrs by microdilution broth method; settings: isolate 32, 48 h; in short: as §1
Nakaseomyces glabratus [15] = assay: Antimicrobial activity against Candida glabrata isolate 46 after 48 hrs by microdilution broth method; in short: as §1
Nakaseomyces glabratus [16] = assay: Antimicrobial activity against Candida glabrata isolate 49 after 48 hrs by microdilution broth method; in short: as §1
Candida parapsilosis [17] = assay: Antimicrobial activity against Candida parapsilosis isolate 26 after 48 hrs by microdilution broth method; settings: Lodderomyces parapsilosis, isolate 26, 48 h; in short: as §1
Candida parapsilosis [18] = assay: Antimicrobial activity against Candida parapsilosis isolate 39 after 48 hrs by microdilution broth method; settings: Lodderomyces parapsilosis, isolate 39, 48 h
In short: (§2)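 Yeasts grown overnight on Sabouraud dextrose agar at 35°C, suspended in sterile water, and adjusted to McFarland 0.5 at 530 nm (about 1-5 x 10^6 CFU/ml), then diluted 1:100 and 1:20 in RPMI 1640 with 0.165 M MOPS and 2% glucose. Compound in DMSO tested at ten concentrations, 0.25-256 mg/L, at 35°C. MIC read spectrophotometrically at 48 h as 50% turbidity reduction versus growth control.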

Candida parapsilosis [19] = assay: Antimicrobial activity against Candida parapsilosis isolate 44 after 48 hrs by microdilution broth method; settings: Lodderomyces parapsilosis, isolate 44, 48 h; in short: as §1
Candida parapsilosis [20] = assay: Antimicrobial activity against Candida parapsilosis isolate 19 after 48 hrs by microdilution broth method; settings: Lodderomyces parapsilosis, isolate 19, 48 h; in short: as §1
[21] = test system: Cryptococcus deneoformans; assay: Antimicrobial activity against Cryptococcus neoformans var. neoformans isolate 14 after 48 hrs by microdilution broth method; settings: isolate 14, 48 h; in short: as §1
[22] = test system: Cryptococcus deneoformans; assay: Antimicrobial activity against Cryptococcus neoformans var. neoformans isolate 27 after 48 hrs by microdilution broth method; settings: isolate 27, 48 h; in short: as §1
[23] = test system: Cryptococcus deneoformans; assay: Antimicrobial activity against Cryptococcus neoformans var. neoformans isolate 30 after 48 hrs by microdilution broth method; settings: isolate 30, 48 h; in short: as §1
[24] = test system: Cryptococcus deneoformans; assay: Antimicrobial activity against Cryptococcus neoformans var. neoformans isolate 25 after 48 hrs by microdilution broth method; settings: isolate 25, 48 h; in short: as §1
Candida albicans [25] = assay: Antimicrobial activity against Candida albicans ATCC 90028 after 48 hrs by microdilution broth method; settings: ATCC 90028, 48 h; in short: as §2
Pichia kudriavzevii [26] = assay: Antimicrobial activity against Candida krusei ATCC 6258 after 48 hrs by microdilution broth method; settings: ATCC 6258, 48 h

`CC[C@@H]([C@H](C)O)n1ncn(-c2ccc(N3CCN(c4ccc(OC[C@@H]5CO[C@@](Cn6cncn6)(c6ccc(F)cc6F)C5)cc4)CC3)cc2)c1=O` [POSACONAZOLE] was tested, and the MIC (Candida parapsilosis [1]) was 0.12 µg/mL (≈ 0.171 µM), the MIC (Candida albicans [2]) was 0.008 µg/mL (≈ 0.0114 µM) and the MIC (Candida albicans [3]) was 0.016 µg/mL (≈ 0.0228 µM). It also gave an MIC (Candida albicans [4]) of 0.016 µg/mL (≈ 0.0228 µM), an MIC (Candida albicans [5]) of 0.008 µg/mL (≈ 0.0114 µM) and an MIC (Pichia kudriavzevii [6]) of 0.25 µg/mL (≈ 0.357 µM). The MIC (Pichia kudriavzevii [7]) was 0.5 µg/mL (≈ 0.713 µM), the MIC (Pichia kudriavzevii [8]) was 0.25 µg/mL (≈ 0.357 µM) and the MIC (Candida tropicalis [9]) was 0.12 µg/mL (≈ 0.171 µM). It also gave an MIC (Candida tropicalis [10]) of 0.12 µg/mL (≈ 0.171 µM), an MIC (Candida tropicalis [11]) of 0.25 µg/mL (≈ 0.357 µM) and an MIC (Candida tropicalis [12]) of 0.25 µg/mL (≈ 0.357 µM). The MIC (Nakaseomyces glabratus [13]) was 0.5 µg/mL (≈ 0.713 µM), the MIC (Nakaseomyces glabratus [14]) was greater than 8 µg/mL and the MIC (Nakaseomyces glabratus [15]) was 1 µg/mL (≈ 1.43 µM). For the same compound, the MIC (Nakaseomyces glabratus [16]) was 0.25 µg/mL (≈ 0.357 µM), the MIC (Candida parapsilosis [17]) was 0.03 µg/mL (≈ 0.0428 µM) and the MIC (Candida parapsilosis [18]) was 0.06 µg/mL (≈ 0.0856 µM). It also gave an MIC (Candida parapsilosis [19]) of 0.03 µg/mL (≈ 0.0428 µM), an MIC (Candida parapsilosis [20]) of 0.03 µg/mL (≈ 0.0428 µM) and an MIC [21] of 0.03 µg/mL (≈ 0.0428 µM). The MIC [22] was 0.06 µg/mL (≈ 0.0856 µM), the MIC [23] was 0.12 µg/mL (≈ 0.171 µM) and the MIC [24] was 0.06 µg/mL (≈ 0.0856 µM). The MIC (Candida albicans [25]) was 0.008 µg/mL (≈ 0.0114 µM) and the MIC (Pichia kudriavzevii [26]) was 0.25 µg/mL (≈ 0.357 µM).

In the case of `OC(Cn1cncn1)(Cn1cncn1)c1ccc(F)cc1F` [FLUCONAZOLE], the MIC (Candida parapsilosis [1]) is reported as 2 µg/mL (≈ 6.53 µM), the MIC (Candida albicans [2]) is reported as 0.25 µg/mL (≈ 0.816 µM) and the MIC (Candida albicans [3]) is reported as 0.12 µg/mL (≈ 0.392 µM). The MIC (Candida albicans [4]) was 0.25 µg/mL (≈ 0.816 µM), the MIC (Candida albicans [5]) was 0.12 µg/mL (≈ 0.392 µM) and the MIC (Pichia kudriavzevii [6]) was 32 µg/mL (≈ 104 µM). For the same compound, the MIC (Pichia kudriavzevii [7]) was 64 µg/mL (≈ 209 µM), the MIC (Pichia kudriavzevii [8]) was 32 µg/mL (≈ 104 µM) and the MIC (Candida tropicalis [9]) was 1 µg/mL (≈ 3.27 µM). For the same compound, the MIC (Candida tropicalis [10]) was 1 µg/mL (≈ 3.27 µM), the MIC (Candida tropicalis [11]) was 1 µg/mL (≈ 3.27 µM) and the MIC (Candida tropicalis [12]) was 2 µg/mL (≈ 6.53 µM). It also gave an MIC (Nakaseomyces glabratus [14]) greater than 256 µg/mL, an MIC (Nakaseomyces glabratus [15]) of 16 µg/mL (≈ 52.2 µM) and an MIC (Candida parapsilosis [17]) of 1 µg/mL (≈ 3.27 µM). The MIC (Candida parapsilosis [18]) was 1 µg/mL (≈ 3.27 µM), the MIC (Candida parapsilosis [19]) was 2 µg/mL (≈ 6.53 µM) and the MIC (Candida parapsilosis [20]) was 1 µg/mL (≈ 3.27 µM). For the same compound, the MIC [21] was 0.5 µg/mL (≈ 1.63 µM), the MIC [22] was 2 µg/mL (≈ 6.53 µM) and the MIC [23] was 4 µg/mL (≈ 13.1 µM). It also gave an MIC [24] of 2 µg/mL (≈ 6.53 µM), an MIC (Candida albicans [25]) of 0.12 µg/mL (≈ 0.392 µM) and an MIC (Pichia kudriavzevii [26]) of 32 µg/mL (≈ 104 µM).

`C[C@@H](c1ncncc1F)[C@](O)(Cn1cncn1)c1ccc(F)cc1F` [VORICONAZOLE] showed an MIC (Candida parapsilosis [1]) of 0.06 µg/mL (≈ 0.172 µM), an MIC (Candida albicans [2]) of less than 0.008 µg/mL and an MIC (Candida albicans [3]) of less than 0.008 µg/mL. The MIC (Candida albicans [4]) was 0.008 µg/mL (≈ 0.0229 µM), the MIC (Candida albicans [5]) was less than 0.008 µg/mL and the MIC (Pichia kudriavzevii [6]) was 0.12 µg/mL (≈ 0.344 µM). It also gave an MIC (Pichia kudriavzevii [7]) of 0.5 µg/mL (≈ 1.43 µM), an MIC (Pichia kudriavzevii [8]) of 0.25 µg/mL (≈ 0.716 µM) and an MIC (Candida tropicalis [9]) of less than 0.008 µg/mL. The MIC (Candida tropicalis [10]) was 0.12 µg/mL (≈ 0.344 µM), the MIC (Candida tropicalis [11]) was 0.06 µg/mL (≈ 0.172 µM) and the MIC (Candida tropicalis [12]) was 0.06 µg/mL (≈ 0.172 µM). It also gave an MIC (Nakaseomyces glabratus [13]) of 0.25 µg/mL (≈ 0.716 µM), an MIC (Nakaseomyces glabratus [14]) of 4 µg/mL (≈ 11.5 µM) and an MIC (Nakaseomyces glabratus [15]) of 0.25 µg/mL (≈ 0.716 µM). It also gave an MIC (Nakaseomyces glabratus [16]) of 0.12 µg/mL (≈ 0.344 µM), an MIC (Candida parapsilosis [17]) of less than 0.008 µg/mL and an MIC (Candida parapsilosis [18]) of 0.016 µg/mL (≈ 0.0458 µM). It also gave an MIC (Candida parapsilosis [19]) of 0.016 µg/mL (≈ 0.0458 µM), an MIC (Candida parapsilosis [20]) of 0.008 µg/mL (≈ 0.0229 µM) and an MIC [21] of less than 0.008 µg/mL. For the same compound, the MIC [22] was 0.016 µg/mL (≈ 0.0458 µM), the MIC [23] was 0.016 µg/mL (≈ 0.0458 µM) and the MIC [24] was 0.016 µg/mL (≈ 0.0458 µM). It also gave an MIC (Candida albicans [25]) of 0.008 µg/mL (≈ 0.0229 µM) and an MIC (Pichia kudriavzevii [26]) of 0.25 µg/mL (≈ 0.716 µM).

Source: ChEMBL document CHEMBL1777788, “Synthesis and in vitro antimicrobial activities of new (cyano-NNO-azoxy)pyrazole derivatives” (2011)
